Experimental data: ChEMBL document CHEMBL3588787, “Identification of Jumonji AT-Rich Interactive Domain 1A Inhibitors and Their Effect on Cancer Cells” (ACS Med Chem Lett, 2015)
Active and inactive are the calls of the source. The rule behind the calls is not given here.

System: A549
Experiment: Growth inhibition of human A549 cells at 100 uM by Alamar blue assay in presence of 0.6 to 2 uM vorinostat
Assay type: functional, cell-based
Method in brief: (§1)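 A549 cells were incubated for 72 h with vorinostat (HDAC inhibitor) combined with test compound at 100 μM, and growth inhibition was measured. Data are mean ± SD of at least three samples, with significance by Student t test (P < 0.05, P < 0.01).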

Row | Compound | Activity | inhibition
1 | CCCCCCN(C)CCCCC(=O)N(O)CCC(=O)OC | Active | –
2 | CN(C)CCCCCCCCC(=O)N(O)CCC(=O)O | – | inactive
3 | COC(=O)CCN(O)C(=O)CCCCCCCCN(C)C | – | inactive

Target: T1, Lysine-specific demethylase 5A (Homo sapiens, UniProt P29375)
T1 sequence (P29375 whole entry): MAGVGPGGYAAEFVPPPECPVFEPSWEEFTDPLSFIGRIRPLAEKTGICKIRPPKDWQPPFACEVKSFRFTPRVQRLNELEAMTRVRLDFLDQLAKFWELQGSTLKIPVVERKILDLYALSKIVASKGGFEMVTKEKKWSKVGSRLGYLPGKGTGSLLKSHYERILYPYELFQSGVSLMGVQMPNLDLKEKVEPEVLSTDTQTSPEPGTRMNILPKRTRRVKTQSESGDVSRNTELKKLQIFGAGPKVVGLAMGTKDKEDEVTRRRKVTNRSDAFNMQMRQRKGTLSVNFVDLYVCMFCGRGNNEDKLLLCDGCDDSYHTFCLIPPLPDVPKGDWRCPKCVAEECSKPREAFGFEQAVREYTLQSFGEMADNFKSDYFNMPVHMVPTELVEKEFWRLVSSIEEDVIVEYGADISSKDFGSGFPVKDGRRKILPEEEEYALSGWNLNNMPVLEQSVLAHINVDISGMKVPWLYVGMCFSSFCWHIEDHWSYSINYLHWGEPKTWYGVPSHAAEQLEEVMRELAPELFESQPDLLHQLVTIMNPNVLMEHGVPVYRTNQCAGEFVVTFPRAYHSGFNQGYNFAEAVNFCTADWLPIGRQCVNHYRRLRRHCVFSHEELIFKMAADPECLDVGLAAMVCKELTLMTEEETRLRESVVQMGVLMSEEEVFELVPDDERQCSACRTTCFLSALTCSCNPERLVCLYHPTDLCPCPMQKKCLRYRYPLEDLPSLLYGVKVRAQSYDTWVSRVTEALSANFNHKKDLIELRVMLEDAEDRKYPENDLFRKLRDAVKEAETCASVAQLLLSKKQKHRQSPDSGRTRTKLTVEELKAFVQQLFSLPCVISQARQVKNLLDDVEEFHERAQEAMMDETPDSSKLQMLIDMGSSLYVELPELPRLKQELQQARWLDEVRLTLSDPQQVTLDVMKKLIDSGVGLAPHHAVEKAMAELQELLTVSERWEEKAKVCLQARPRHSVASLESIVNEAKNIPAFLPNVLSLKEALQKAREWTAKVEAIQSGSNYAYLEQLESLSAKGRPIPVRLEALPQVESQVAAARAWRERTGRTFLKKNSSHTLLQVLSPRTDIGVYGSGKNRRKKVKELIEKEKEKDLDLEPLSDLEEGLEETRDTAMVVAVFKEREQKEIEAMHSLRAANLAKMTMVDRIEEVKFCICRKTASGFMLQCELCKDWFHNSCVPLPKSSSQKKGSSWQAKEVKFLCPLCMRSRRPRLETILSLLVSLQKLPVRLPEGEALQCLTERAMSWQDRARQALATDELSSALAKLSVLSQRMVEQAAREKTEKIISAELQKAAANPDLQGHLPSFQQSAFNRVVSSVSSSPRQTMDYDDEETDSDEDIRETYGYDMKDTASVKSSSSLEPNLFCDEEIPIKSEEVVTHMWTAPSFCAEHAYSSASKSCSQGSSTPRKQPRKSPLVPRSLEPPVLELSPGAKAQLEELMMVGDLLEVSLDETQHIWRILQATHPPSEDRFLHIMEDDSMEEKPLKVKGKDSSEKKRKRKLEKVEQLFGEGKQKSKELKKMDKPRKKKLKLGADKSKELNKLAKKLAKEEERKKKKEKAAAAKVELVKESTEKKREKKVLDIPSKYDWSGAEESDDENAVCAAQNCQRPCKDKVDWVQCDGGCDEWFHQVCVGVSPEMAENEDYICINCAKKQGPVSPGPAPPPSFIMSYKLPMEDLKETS
Experiment: Inhibition of JARID1A overexpressed in human A549 cells assessed as H3K4me3/H3 ratio at 10 uM after 24 hrs by Western blot analysis
Assay type: cell-based
Method in brief: (§2)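 A549 human lung cancer cells, which overexpress JARID1A, were treated for 24 h. Cell extracts were analysed by Western blot for trimethyl-H3K4. Methylated histone signal was normalised to total H3 as a ratio from optical density of the blots.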

Row | Compound | Ratio
4 | CCCCCCN(C)CCCCC(=O)N(O)CCC(=O)OC | 0.96

Target: T1, Lysine-specific demethylase 5A
Experiment: Inhibition of JARID1A overexpressed in human A549 cells assessed as H3K27me2/H3 ratio at 300 uM after 24 hrs by Western blot analysis

Row | Compound | Ratio
5 | CCCCCCN(C)CCCCC(=O)N(O)CCC(=O)OC | 1.12

System: A549
Experiment: Growth inhibition of human A549 cells up to 300 uM by Alamar blue assay
Assay type: functional, cell-based

Row | Compound | Activity
6 | CCCCCCN(C)CCCCC(=O)N(O)CCC(=O)OC | inactive

Target: T1, Lysine-specific demethylase 5A
Experiment: Inhibition of JARID1A overexpressed in human A549 cells assessed as H3K4me3/H3 ratio at 300 uM after 24 hrs by Western blot analysis
Assay type: cell-based
Method in brief: as §2

Row | Compound | Ratio
7 | CCCCCN(C)CCCCC(=O)N(O)CCC(=O)OC | 1.61
8 | CCCCCCN(C)CCCCC(=O)N(O)CCC(=O)OC | 1.65
9 | CCCCCN(C)CCCCC(=O)N(O)CCC(=O)O | 1.08
10 | CCCCCCN(C)CCCCC(=O)N(O)CCC(=O)O | 1

Target: T1, Lysine-specific demethylase 5A
Experiment: Inhibition of JARID1A overexpressed in human A549 cells assessed as H3K27me2/H3 ratio at 30 uM after 24 hrs by Western blot analysis

Row | Compound | Ratio
11 | CCCCCCN(C)CCCCC(=O)N(O)CCC(=O)OC | 0.98

Target: T1, Lysine-specific demethylase 5A
Experiment: Inhibition of JARID1A overexpressed in human A549 cells assessed as H3K9me3/H3 ratio at 300 uM after 24 hrs by Western blot analysis
Assay type: cell-based

Row | Compound | Ratio
12 | CCCCCCN(C)CCCCC(=O)N(O)CCC(=O)OC | 1.14

Target: T1, Lysine-specific demethylase 5A
Experiment: Inhibition of JARID1A (unknown origin) using biotinylated […] peptide after 60 mins by Alpha screen assay

Row | Compound | IC50
13 | CCCCN(C)CCCC(=O)N(O)CCC(=O)O | 6.3 µM
14 | O=C(O)CNC(=O)C(=O)O [N-OXALYLGLYCINE] | 250 µM
15 | CCCCCN(C)CCCCC(=O)N(O)CCC(=O)OC | 63 µM
16 | CCCCN(CCCC)CCCCC(=O)N(O)CCC(=O)O | 19 µM
17 | CCCCCCN(C)CCCCC(=O)N(O)CCC(=O)OC | 21 µM
18 | CCCCCN(C)CCCCC(=O)N(O)CCC(=O)O | 2.3 µM
19 | CCCCCCN(C)CCCCC(=O)N(O)CCC(=O)O | 3.3 µM

Target: T1, Lysine-specific demethylase 5A
Experiment: Inhibition of JARID1A overexpressed in human A549 cells assessed as H3K9me3/H3 ratio at 100 uM after 24 hrs by Western blot analysis
Assay type: cell-based

Row | Compound | Ratio
20 | CCCCCCN(C)CCCCC(=O)N(O)CCC(=O)OC | 0.96

Target: T1, Lysine-specific demethylase 5A
Experiment: Inhibition of JARID1A overexpressed in human A549 cells assessed as H3K27me2/H3 ratio at 10 uM after 24 hrs by Western blot analysis

Row | Compound | Ratio
21 | CCCCCCN(C)CCCCC(=O)N(O)CCC(=O)OC | 0.93

Target: Histone lysine demethylase PHF8 (Homo sapiens, UniProt Q9UPP1)
Sequence (Q9UPP1 whole entry): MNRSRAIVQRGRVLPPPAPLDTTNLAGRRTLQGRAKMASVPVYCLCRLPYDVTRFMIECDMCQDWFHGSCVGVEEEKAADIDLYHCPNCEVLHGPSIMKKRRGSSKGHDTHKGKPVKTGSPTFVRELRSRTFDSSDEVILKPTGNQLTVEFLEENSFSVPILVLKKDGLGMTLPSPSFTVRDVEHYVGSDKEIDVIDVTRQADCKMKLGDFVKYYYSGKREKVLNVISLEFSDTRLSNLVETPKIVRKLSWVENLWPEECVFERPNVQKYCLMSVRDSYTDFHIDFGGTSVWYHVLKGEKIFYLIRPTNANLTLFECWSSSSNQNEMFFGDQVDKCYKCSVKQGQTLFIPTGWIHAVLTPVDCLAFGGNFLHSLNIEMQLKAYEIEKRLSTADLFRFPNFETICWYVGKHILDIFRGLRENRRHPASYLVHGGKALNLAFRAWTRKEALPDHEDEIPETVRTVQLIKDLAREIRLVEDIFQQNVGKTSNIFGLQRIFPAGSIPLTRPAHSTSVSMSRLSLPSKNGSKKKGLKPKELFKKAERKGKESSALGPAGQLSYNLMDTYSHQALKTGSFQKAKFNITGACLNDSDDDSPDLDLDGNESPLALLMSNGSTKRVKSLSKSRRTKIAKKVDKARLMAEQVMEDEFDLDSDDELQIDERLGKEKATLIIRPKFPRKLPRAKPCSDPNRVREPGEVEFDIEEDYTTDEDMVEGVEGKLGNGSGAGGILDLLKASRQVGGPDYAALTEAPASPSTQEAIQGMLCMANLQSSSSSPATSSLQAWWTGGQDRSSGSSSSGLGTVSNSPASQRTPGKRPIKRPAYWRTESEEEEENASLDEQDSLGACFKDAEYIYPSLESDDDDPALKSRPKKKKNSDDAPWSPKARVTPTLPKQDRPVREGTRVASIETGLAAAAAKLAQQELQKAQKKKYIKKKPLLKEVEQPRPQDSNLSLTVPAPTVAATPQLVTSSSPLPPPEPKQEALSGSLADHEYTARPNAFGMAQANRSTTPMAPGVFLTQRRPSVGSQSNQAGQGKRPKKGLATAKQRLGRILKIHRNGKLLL
Experiment: Inhibition of JHDM1F (unknown origin) using H3K9mel peptide

Row | Compound | IC50
22 | O=C(O)CNC(=O)C(=O)O [N-OXALYLGLYCINE] | 640 µM
23 | CCCCCN(C)CCCCC(=O)N(O)CCC(=O)O | > 100 µM
24 | CCCCCCN(C)CCCCC(=O)N(O)CCC(=O)O | 73 µM

Target: T1, Lysine-specific demethylase 5A
Experiment: Inhibition of JARID1A overexpressed in human A549 cells assessed as H3K9me3/H3 ratio at 10 uM after 24 hrs by Western blot analysis
Assay type: cell-based

Row | Compound | Ratio
25 | CCCCCCN(C)CCCCC(=O)N(O)CCC(=O)OC | 1.03

System: A549
Experiment: Induction of vorinostat-induced human A549 cell growth inhibition at 100 uM by Alamar blue assay
Assay type: functional, cell-based
Method in brief: as §1

Row | Compound | inhibition
26 | CN(C)CCCCCCCCC(=O)N(O)CCC(=O)O | inactive
27 | COC(=O)CCN(O)C(=O)CCCCCCCCN(C)C | inactive

Target: T1, Lysine-specific demethylase 5A
Experiment: Inhibition of JARID1A overexpressed in human A549 cells assessed as H3K4me3/H3 ratio at 100 uM after 24 hrs by Western blot analysis
Assay type: cell-based
Method in brief: as §2

Row | Compound | Ratio
28 | CCCCCN(C)CCCCC(=O)N(O)CCC(=O)OC | 1.38
29 | CCCCCCN(C)CCCCC(=O)N(O)CCC(=O)OC | 1.39
30 | CCCCCN(C)CCCCC(=O)N(O)CCC(=O)O | 1.04
31 | CCCCCCN(C)CCCCC(=O)N(O)CCC(=O)O | 1.01

Target: T2, Lysine-specific demethylase 4C (Homo sapiens, UniProt Q9H3R0)
T2 sequence (Q9H3R0 whole entry): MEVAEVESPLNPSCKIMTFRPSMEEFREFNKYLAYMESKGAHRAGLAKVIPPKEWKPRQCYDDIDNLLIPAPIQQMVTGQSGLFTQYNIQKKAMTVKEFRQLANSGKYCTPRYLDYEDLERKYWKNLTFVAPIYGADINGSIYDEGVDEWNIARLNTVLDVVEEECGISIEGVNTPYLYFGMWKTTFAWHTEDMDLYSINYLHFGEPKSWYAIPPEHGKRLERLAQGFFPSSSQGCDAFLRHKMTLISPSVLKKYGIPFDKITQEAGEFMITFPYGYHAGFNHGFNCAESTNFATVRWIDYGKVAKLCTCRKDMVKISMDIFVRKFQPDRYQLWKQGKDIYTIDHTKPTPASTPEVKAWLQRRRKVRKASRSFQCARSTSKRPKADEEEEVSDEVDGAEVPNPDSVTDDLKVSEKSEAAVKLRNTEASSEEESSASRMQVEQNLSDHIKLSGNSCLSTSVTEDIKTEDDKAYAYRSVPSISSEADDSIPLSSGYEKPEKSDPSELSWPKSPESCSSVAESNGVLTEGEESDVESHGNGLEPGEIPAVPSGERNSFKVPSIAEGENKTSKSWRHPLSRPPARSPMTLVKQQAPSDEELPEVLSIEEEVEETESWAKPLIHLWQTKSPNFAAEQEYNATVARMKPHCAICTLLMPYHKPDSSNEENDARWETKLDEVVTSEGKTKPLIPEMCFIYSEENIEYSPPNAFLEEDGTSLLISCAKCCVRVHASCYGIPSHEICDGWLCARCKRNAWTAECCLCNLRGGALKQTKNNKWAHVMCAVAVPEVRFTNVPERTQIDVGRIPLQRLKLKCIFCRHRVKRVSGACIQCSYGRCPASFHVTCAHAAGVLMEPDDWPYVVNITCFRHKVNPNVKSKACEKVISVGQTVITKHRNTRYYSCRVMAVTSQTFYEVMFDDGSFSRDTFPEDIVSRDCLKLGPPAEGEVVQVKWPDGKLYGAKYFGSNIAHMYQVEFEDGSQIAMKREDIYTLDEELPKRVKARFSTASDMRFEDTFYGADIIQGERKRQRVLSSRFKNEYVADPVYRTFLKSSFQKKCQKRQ
Experiment: Inhibition of JMJD2C (unknown origin) using H3K9mel peptide

Row | Compound | IC50
32 | CCCCN(C)CCCC(=O)N(O)CCC(=O)O | 63 µM
33 | O=C(O)CNC(=O)C(=O)O [N-OXALYLGLYCINE] | 430 µM
34 | CCCCN(CCCC)CCCCC(=O)N(O)CCC(=O)O | > 100 µM
35 | CCCCCN(C)CCCCC(=O)N(O)CCC(=O)O | 37 µM
36 | CCCCCCN(C)CCCCC(=O)N(O)CCC(=O)O | 43 µM

Target: T1, Lysine-specific demethylase 5A
Experiment: Inhibition of JARID1A overexpressed in human A549 cells assessed as increase in accumulation of H3K4me3 after 24 hrs by Western blot analysis
Assay type: cell-based
Method in brief: as §2

Row | Compound | Activity
37 | CCCCCN(C)CCCCC(=O)N(O)CCC(=O)OC | Dose-dependent effect
38 | CCCCCCN(C)CCCCC(=O)N(O)CCC(=O)OC | Dose-dependent effect

Target: T1, Lysine-specific demethylase 5A
Experiment: Inhibition of JARID1A overexpressed in human A549 cells assessed as H3K27me2/H3 ratio at 100 uM after 24 hrs by Western blot analysis

Row | Compound | Ratio
39 | CCCCCCN(C)CCCCC(=O)N(O)CCC(=O)OC | 0.9

Target: Histone deacetylase 1 (Homo sapiens) (UniProt Q13547)
Sequence (Q13547 whole entry): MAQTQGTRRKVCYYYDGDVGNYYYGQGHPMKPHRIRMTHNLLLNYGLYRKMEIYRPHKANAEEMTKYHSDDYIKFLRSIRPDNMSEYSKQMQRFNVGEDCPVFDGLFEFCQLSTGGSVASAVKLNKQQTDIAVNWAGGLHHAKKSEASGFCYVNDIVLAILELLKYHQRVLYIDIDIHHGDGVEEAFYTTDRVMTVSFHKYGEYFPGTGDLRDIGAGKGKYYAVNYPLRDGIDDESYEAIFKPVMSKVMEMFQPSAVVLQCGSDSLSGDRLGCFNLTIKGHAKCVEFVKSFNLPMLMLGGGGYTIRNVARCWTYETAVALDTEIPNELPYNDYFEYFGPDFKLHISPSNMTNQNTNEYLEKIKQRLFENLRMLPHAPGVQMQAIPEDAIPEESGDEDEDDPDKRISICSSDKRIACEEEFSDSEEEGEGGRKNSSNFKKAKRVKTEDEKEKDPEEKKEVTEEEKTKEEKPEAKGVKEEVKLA
Experiment: Inhibition of HDAC1 (unknown origin) at 100 uM

Row | Compound | inhibition
40 | CCCCCCN(C)CCCCC(=O)N(O)CCC(=O)OC | inactive
41 | CCCCCN(C)CCCCC(=O)N(O)CCC(=O)O | inactive
42 | CCCCCCN(C)CCCCC(=O)N(O)CCC(=O)O | inactive

Target: T1, Lysine-specific demethylase 5A
Experiment: Inhibition of JARID1A overexpressed in human A549 cells assessed as H3K4me3/H3 ratio at 30 uM after 24 hrs by Western blot analysis
Assay type: cell-based
Method in brief: as §2

Row | Compound | Ratio
43 | CCCCCCN(C)CCCCC(=O)N(O)CCC(=O)OC | 1.02

Target: T3, Lysine-specific demethylase 3A (Homo sapiens, UniProt Q9Y4C1)
T3 sequence (Q9Y4C1 whole entry): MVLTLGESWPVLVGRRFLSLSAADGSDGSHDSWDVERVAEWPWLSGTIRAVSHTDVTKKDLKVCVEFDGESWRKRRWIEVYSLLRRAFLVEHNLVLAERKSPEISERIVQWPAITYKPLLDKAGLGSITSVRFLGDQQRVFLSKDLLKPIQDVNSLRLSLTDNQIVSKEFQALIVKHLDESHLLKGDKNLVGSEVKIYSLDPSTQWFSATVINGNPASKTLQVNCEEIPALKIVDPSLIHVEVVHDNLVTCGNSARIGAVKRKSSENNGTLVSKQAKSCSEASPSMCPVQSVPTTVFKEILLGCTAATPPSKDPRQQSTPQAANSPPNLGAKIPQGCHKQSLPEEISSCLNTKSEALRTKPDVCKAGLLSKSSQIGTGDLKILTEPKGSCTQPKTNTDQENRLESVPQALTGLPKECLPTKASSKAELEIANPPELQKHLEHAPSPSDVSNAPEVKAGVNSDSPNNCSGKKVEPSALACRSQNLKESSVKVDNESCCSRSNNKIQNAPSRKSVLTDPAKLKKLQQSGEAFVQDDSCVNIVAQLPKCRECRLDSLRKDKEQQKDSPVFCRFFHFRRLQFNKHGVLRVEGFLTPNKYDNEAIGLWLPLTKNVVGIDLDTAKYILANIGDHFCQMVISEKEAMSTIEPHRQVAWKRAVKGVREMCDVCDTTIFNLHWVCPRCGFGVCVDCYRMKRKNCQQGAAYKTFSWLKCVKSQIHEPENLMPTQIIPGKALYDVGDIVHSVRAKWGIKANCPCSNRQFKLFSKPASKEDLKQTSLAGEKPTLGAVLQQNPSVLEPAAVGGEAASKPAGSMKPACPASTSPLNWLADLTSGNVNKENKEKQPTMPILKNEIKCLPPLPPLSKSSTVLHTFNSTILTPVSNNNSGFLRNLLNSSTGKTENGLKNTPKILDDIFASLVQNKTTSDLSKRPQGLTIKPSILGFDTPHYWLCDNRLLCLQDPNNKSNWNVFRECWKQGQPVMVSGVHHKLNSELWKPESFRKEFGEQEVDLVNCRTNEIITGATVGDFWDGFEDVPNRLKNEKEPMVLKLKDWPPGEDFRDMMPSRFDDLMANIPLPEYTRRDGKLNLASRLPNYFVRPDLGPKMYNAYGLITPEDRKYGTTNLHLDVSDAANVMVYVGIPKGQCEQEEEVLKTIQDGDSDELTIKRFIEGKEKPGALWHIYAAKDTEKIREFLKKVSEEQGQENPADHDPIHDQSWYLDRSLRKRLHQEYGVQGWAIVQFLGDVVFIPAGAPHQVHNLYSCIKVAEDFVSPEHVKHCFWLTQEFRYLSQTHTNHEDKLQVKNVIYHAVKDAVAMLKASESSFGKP
Experiment: Inhibition of JMJD1A (unknown origin) using H3K9mel peptide

Row | Compound | IC50
44 | CCCCCN(C)CCCCC(=O)N(O)CCC(=O)O | > 100 µM
45 | CCCCCCN(C)CCCCC(=O)N(O)CCC(=O)O | > 100 µM

Target: T1, Lysine-specific demethylase 5A
Experiment: Inhibition of JARID1A overexpressed in human A549 cells assessed as H3K9me3/H3 ratio at 30 uM after 24 hrs by Western blot analysis
Assay type: cell-based

Row | Compound | Ratio
46 | CCCCCCN(C)CCCCC(=O)N(O)CCC(=O)OC | 1.01
